Measurements: ChEMBL document CHEMBL5126677, “Covalent Modification of the JH2 Domain of Janus Kinase 2” (ACS Med Chem Lett, 2022)

What was measured:
Homo sapiens [1] = species: Homo sapiens; assay: Selectivity ratio of Kd for wild type JAK2 JH2 (unknown origin) expressed in baculovirus infected Sf9 insect cells incubated for 30 mins to Kd for wild type JAK2 JH2 (unknown origin) expressed in baculovirus infected Sf9 insect cells incubated for 20 hrs
[2] = target: T1, Tyrosine-protein kinase JAK2 (Homo sapiens, UniProt O60674); assay: Binding affinity to wild type JAK2 JH2 (unknown origin) expressed in baculovirus infected Sf9 insect cells incubated for 20 hrs by competitive fluorescence polarization assay
T1 sequence (O60674 whole entry, the tested form may be a part): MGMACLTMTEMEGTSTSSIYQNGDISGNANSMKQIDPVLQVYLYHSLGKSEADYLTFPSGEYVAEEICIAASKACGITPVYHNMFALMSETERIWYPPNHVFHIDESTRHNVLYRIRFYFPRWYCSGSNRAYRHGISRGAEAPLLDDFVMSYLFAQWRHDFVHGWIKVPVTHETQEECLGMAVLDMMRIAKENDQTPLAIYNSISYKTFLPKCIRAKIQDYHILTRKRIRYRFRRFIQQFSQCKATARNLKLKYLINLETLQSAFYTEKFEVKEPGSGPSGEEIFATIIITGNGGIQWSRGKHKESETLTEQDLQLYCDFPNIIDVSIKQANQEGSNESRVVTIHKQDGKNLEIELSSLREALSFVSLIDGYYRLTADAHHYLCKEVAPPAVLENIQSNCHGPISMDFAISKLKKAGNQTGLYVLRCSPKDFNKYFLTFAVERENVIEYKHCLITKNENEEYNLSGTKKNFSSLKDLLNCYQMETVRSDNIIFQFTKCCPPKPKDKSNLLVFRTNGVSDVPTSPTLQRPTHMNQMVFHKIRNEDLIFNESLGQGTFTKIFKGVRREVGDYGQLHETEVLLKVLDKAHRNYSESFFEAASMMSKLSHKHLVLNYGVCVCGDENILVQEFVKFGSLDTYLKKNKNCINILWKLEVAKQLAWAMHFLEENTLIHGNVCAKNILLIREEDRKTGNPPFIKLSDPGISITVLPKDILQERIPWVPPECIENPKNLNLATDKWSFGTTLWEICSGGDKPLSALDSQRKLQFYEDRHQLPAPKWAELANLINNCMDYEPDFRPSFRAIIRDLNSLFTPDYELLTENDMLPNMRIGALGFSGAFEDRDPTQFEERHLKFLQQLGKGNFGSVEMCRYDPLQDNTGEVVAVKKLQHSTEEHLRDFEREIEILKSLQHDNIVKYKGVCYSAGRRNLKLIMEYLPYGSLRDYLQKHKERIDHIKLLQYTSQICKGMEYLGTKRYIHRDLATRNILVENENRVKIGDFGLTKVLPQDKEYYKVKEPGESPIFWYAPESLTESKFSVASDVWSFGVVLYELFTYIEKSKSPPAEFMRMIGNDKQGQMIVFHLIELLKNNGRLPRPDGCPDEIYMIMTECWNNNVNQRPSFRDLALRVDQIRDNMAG
Outline: (§1)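 JAK2 JH2 domain Kd from a competitive fluorescence polarization tracer-displacement assay, with readings after 30 min and after 20 h incubation. The negative control was tracer in buffer. The positive control used enough protein to bind all tracer, at the same protein concentration used across the assays.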

[3] = target: T1, Tyrosine-protein kinase JAK2; assay: Binding affinity to wild type JAK2 JH2 (unknown origin) expressed in baculovirus infected Sf9 insect cells incubated for 30 mins by competitive fluorescence polarization assay
Outline: as §1

Homo sapiens [4] = species: Homo sapiens; assay: Selectivity ratio of Kd for wild type JAK2 JH1 (unknown origin) expressed in baculovirus infected Sf9 insect cells incubated for 30 mins to Kd for wild type JAK2 JH2 (unknown origin) expressed in baculovirus infected Sf9 insect cells incubated for 30 mins
Outline: (§2)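 Selectivity is the ratio of JH1 Kd to JH2 Kd, both from the same competitive fluorescence polarization assay. JH2 Kd was taken at the 30 min or 20 h incubation. Controls were tracer in buffer (negative) and saturating protein at the common protein concentration (positive).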

[5] = target: T1, Tyrosine-protein kinase JAK2; assay: Binding affinity to wild type JAK2 JH1 (unknown origin) expressed in baculovirus infected Sf9 insect cells incubated for 30 mins by competitive fluorescence polarization assay
Homo sapiens [6] = species: Homo sapiens; assay: Selectivity ratio of Kd for wild type JAK2 JH1 (unknown origin) expressed in baculovirus infected Sf9 insect cells incubated for 30 mins to Kd for wild type JAK2 JH2 (unknown origin) expressed in baculovirus infected Sf9 insect cells incubated for 20 hrs
Outline: as §2

Row | Kd [2] | Kd [3] | Kd [5] | Compound | Selectivity ratio (Homo sapiens [1]) | Selectivity ratio (Homo sapiens [4]) | Selectivity ratio (Homo sapiens [6])
1 | 800 nM | 1250 nM |  | C=CC(=O)NCc1ccc(F)c(C(=O)n2nc(Nc3ccc(C(=O)NC)cc3)nc2N)c1F | 1.6 |  | 
2 | 110 nM | 556 nM | 1280 nM | C=CC(=O)NCCc1ccc(F)c(C(=O)n2nc(Nc3ccc(C(=O)NC)cc3)nc2N)c1F | 5.1 | 2.3 | 11.6
3 | 154 nM | 617 nM | 4370 nM | C=CC(=O)NCCOc1ccc(F)c(C(=O)n2nc(Nc3ccc(C(=O)NC)cc3)nc2N)c1F | 4 | 7.1 | 28.4
4 | 565 nM | 578 nM |  | C/C=C/C(=O)NCCc1ccc(F)c(C(=O)n2nc(Nc3ccc(C(=O)NC)cc3)nc2N)c1F | 1 |  | 
5 | 263 nM | 171 nM |  | CNC(=O)c1ccc(Nc2nc(N)n(C(=O)c3c(F)cccc3F)n2)cc1 | 0.65 |  | 
6 | 75 nM | 242 nM | 830 nM | C=CC(=O)NCCc1cc(F)c(C(=O)n2nc(Nc3ccc(C(=O)NC)cc3)nc2N)c(F)c1 | 3.2 | 3.4 | 11.1
